From paper PMC11439047 (Nature Communications, 2024)
Numbering of substitutions follows the chain as printed.

Tests used:
P2X1 receptor K215A = biological target: T1, P2X1 receptor K215A (Homo sapiens, UniProt P51575, K215A); test: Saturation radioligand binding with [3H]-α,β-methylene ATP
T1 sequence (P51575 1-399 K215A): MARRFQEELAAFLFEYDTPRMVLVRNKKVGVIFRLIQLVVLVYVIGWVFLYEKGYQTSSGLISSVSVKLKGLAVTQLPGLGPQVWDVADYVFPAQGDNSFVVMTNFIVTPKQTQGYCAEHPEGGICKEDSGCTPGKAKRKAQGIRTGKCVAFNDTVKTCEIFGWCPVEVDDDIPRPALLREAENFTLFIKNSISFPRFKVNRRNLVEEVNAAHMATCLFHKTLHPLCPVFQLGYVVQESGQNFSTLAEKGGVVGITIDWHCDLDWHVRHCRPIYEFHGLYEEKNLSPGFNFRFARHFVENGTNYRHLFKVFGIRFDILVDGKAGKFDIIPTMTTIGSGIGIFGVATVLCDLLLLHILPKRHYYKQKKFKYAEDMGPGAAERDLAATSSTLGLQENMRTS
In short: (§1)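 Whole HEK293 Flp-In T-REx cells stably expressing receptor, tetracycline-induced (150 ng/ml, 2 days), 15,000 cells/well, washed in HEPES binding buffer pH 7.4 with Ca2+/Mg2+. Increasing [3H]-α,β-methylene ATP added, 3 h room temperature with gentle agitation; non-specific binding with 10 μM ATP. Ice-cold 0.9% NaCl washes, scintillation counting (CCPM). Specific binding fitted one-site; values above 300 nM termed not defined.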

P2X1 receptor R292A = biological target: T2, P2X1 receptor R292A (Homo sapiens, UniProt P51575, R292A); test: as above
T2 sequence (P51575 1-399 R292A): T1 sequence (P51575 1-399 K215A) with A215K, R292A
In short: as §1

P2X1 receptor R139A [1] = biological target: T3, P2X1 receptor R139A (Homo sapiens, UniProt P51575, R139A); test: Calcium ion influx assay; assay type: cell-based
T3 sequence (P51575 1-399 R139A): T1 sequence (P51575 1-399 K215A) with R139A, A215K

P2X1 receptor K136A = biological target: T4, P2X1 receptor K136A (Homo sapiens, UniProt P51575, K136A); test: Saturation radioligand binding with [3H]-α,β-methylene ATP
T4 sequence (P51575 1-399 K136A): T1 sequence (P51575 1-399 K215A) with K136A, A215K
In short: as §1

P2X1 receptor M214A = biological target: T5, P2X1 receptor M214A (Homo sapiens, UniProt P51575, M214A); test: Calcium ion influx assay; assay type: cell-based
T5 sequence (P51575 1-399 M214A): T1 sequence (P51575 1-399 K215A) with M214A, A215K

P2X1 receptor R139A [2] = biological target: T3, P2X1 receptor R139A; test: Saturation radioligand binding with [3H]-α,β-methylene ATP
In short: as §1

binding affinity compared to WT-P2X1 (P2X1 receptor K215A): similar
binding affinity compared to WT-P2X1 (P2X1 receptor R292A): reduced
fold decrease in potency compared to WT-P2X1 (P2X1 receptor R139A [1]): 3.5 fold
binding affinity compared to WT-P2X1 (P2X1 receptor K136A): similar
fold decrease in potency compared to WT-P2X1 (P2X1 receptor M214A): 7 fold
fold decrease in affinity compared to WT-P2X1 (P2X1 receptor R139A [2]): 6 fold
Structure (SMILES): Nc1ncnc2c1ncn2[C@@H]1O[C@H](COP(=O)(O)CP(=O)(O)OP(=O)(O)O)[C@@H](O)[C@H]1O [α,β-methylene ATP]
desensitisation rate compared to WT-P2X1 (P2X1 receptor R139A [1]; maximal α,β-methylene ATP): significantly slowed the desensitisation rate
desensitisation rate compared to WT-P2X1 (P2X1 receptor M214A; maximal α,β-methylene ATP): significantly slowed the desensitisation rate
